Assay outcomes from PubChem BioAssay.
Compounds with a hit are over-represented: about 2.5% of the library has one in this group of screens.
SENP8 block-1 – blocks the human protease SENP8. AID 2540. purified SENP8, Z-RLRGG-aminoluciferin cleavage, luminescence. actives 1.2% (n = 330,000). inhibition, % at 10 µM. Q96LD8; in the data active = inhibition above about 50%
SENP1 inh – SENP1 (human) catalytic domain inhibition | inhibition, % at 10 µM | actives 0.21% (n = 360,000) | AID 624204 | recombinant SENP1 catalytic domain, CyPet-SUMO1-YPet FRET cleavage | Q9P0U3;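 active = inhibition at least 30% at 10 µM, raw YFP signal under a set limit, fluorescence ratio 0.5 to 1.5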;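 also: 0% = enzyme with DMSO and 100% = no enzyme wells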
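Material: hSENP1 catalytic domain, recombinant; medium: Tris pH 8 with BME, BSA, NP40 and catalase; compound: single concentration of 10 µM compound, 0.5% DMSO final; technique: FRET read of cyan and yellow fluorescence; timing: 50 min enzyme reaction, room temperature, light-protected; reagent: SFCypet-SUMO1-SFYpet substrate at 25 nM; control set: no-enzyme low, enzyme-DMSO high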
SENP7 inh – SENP7 protease inhibition. Q9BQF6. recombinant SENP7, Z-RLRGG-aminoluciferin luminescence, 40 min. inhibition, % at 5 µM. actives 1.5% (n = 330,000). AID 434973;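 active = inhibition above about 50% at the single test dose, limit read from the data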;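 also: plate controls were DMSO with enzyme for no effect and no enzyme buffer wells for full effect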
SENP6 block – blocks the human protease SENP6; Q9GZR1; Recombinant SENP6 catalytic domain, aminoluciferin luminescence; inhibition, % at 10 µM; actives 1.8% (n = 330,000);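 active = inhibition above about 50% at the single tested dose, limit read from the data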;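 also: plate controls were DMSO wells with enzyme for no effect and DMSO wells lacking enzyme for full effect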
Target sequence (Q9GZR1 628-1112 limits assumed): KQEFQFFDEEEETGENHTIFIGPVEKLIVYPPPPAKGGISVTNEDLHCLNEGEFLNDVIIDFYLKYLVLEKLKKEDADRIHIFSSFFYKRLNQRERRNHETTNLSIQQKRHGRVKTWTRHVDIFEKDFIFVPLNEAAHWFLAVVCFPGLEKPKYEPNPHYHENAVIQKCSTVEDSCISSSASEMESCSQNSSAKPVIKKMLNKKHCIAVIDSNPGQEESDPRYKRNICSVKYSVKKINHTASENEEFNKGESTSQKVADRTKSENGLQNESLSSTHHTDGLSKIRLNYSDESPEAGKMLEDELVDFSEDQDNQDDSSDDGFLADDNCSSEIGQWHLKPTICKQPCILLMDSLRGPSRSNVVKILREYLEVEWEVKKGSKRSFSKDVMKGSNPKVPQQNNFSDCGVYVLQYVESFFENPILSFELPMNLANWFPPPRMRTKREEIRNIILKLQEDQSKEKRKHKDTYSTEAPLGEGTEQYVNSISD
SENP8 block-2 – blocks human SENP8 cleavage of Nedd8 substrate. Q96LD8. inhibition, % at 20 µM. AID 602440. recombinant SENP8, Nedd8 substrate fluorescence. actives 0.64% (n = 360,000); in the data active = inhibition mostly above about 40%, no sharp cut-off; inactive = mostly below about 27%
SENP1 inh conf – confirmation of human SENP1 SUMO protease inhibitors. shares compounds with SENP1 inh. inhibition, % at 10 µM. recombinant SENP1, CyPet-SUMO1-YPet FRET cleavage. actives 34% (n = 520); in the data active = inhibition mostly above about 35%, no sharp cut-off; inactive = mostly below about 32%;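 also: 0% = enzyme with DMSO and 100% = no enzyme control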
SENP1 kinetic – SENP1 (human) inhibition, kinetic confirmation. shares compounds with SENP1 inh. recombinant SENP1, CyPet-SUMO1-YPet FRET kinetic cleavage. inhibition, % at 10 µM. actives 26% (n = 520). AID 651690; in the data active = inhibition mostly above about 32%, no sharp cut-off; inactive = mostly below about 29%;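 also: 0% = DMSO with enzyme and 100% = no enzyme substrate only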
Active calls of the source: *.

Screening O=C(NCCSc1ccccc1)c1ccccc1 returned SENP8 block-1 -7.8, SENP1 inh 4.5, SENP7 inh 25.8, SENP6 block 44.8 and SENP8 block-2 12.6.
Screening CN1CCN(S(=O)(=O)c2ccc3c(c2)oc(=O)n3C)CC1 returned SENP8 block-1 -2.3, SENP1 inh 33.1*, SENP7 inh 1.8, SENP6 block -13.3, SENP8 block-2 4.6, SENP1 inh conf 0.8 and SENP1 kinetic 9.4.
O=C(Nc1ccc(NC(=O)c2cccs2)cc1)c1cccs1 was read as SENP8 block-1 -15.2, SENP1 inh 0.1, SENP7 inh 26.0, SENP6 block -21.9 and SENP8 block-2 1.3.
Screening COc1ccc(C2C(C(C)=O)=C(C)N=c3s/c(=C\c4ccco4)c(=O)n32)c(OC)c1 (centres undefined) returned SENP8 block-1 -7.1, SENP1 inh 36.6*, SENP7 inh -7.0, SENP6 block -1.1, SENP8 block-2 16.1, SENP1 inh conf 40.8* and SENP1 kinetic 32.3*.
`CC(=O)C1=C(C)N=c2s/c(=C/c3ccc4c(c3)OCO4)c(=O)n2C1c1ccc(N(C)C)cc1` (centres undefined) gave SENP1 inh 64.8*, SENP8 block-2 31.8, SENP1 inh conf 32.2 and SENP1 kinetic 17.6.
For CCCNc1nc2ccccc2n2c(C)nnc12 the results were SENP8 block-1 5.8, SENP1 inh 30.8*, SENP7 inh 5.8, SENP6 block -8.4, SENP8 block-2 3.2, SENP1 inh conf 5.2 and SENP1 kinetic 9.8.
O=[N+]([O-])c1ccc(-c2cn(-c3ccccc3F)c(=S)[nH]2)cc1 was read as SENP8 block-1 1.0, SENP1 inh 30.0*, SENP7 inh -2.2, SENP6 block -16.8, SENP8 block-2 31.1, SENP1 inh conf 12.5 and SENP1 kinetic 11.2.
Screening COc1ccc(-c2nc3ncccn3c2Nc2ccccc2)cc1 returned SENP8 block-1 3.0, SENP1 inh 37.0*, SENP7 inh 6.1, SENP6 block 14.5, SENP8 block-2 -62.0, SENP1 inh conf -4.7 and SENP1 kinetic 22.8.
Screening COc1cc(C2Nc3cccc4cccc(c34)N2)ccc1OC(C)=O returned SENP8 block-1 6.8, SENP1 inh 3.4, SENP7 inh -2.9, SENP6 block 11.2 and SENP8 block-2 10.6.
O=C(O)Cn1c(O)c(C2=c3ccccc3=NC2=O)sc1=O was read as SENP8 block-1 -2.2, SENP1 inh 66.3*, SENP7 inh 3.1, SENP6 block -6.6, SENP8 block-2 21.2, SENP1 inh conf 66.7* and SENP1 kinetic 35.8*.
Screening CCN=c1scc(-c2cccs2)n1/N=C/c1cc(OC)ccc1O returned SENP1 inh 52.1*, SENP8 block-2 -22.1, SENP1 inh conf 146.2* and SENP1 kinetic 82.3*.
`O=C(Nc1nccs1)c1cc(-c2ccccc2)nn1-c1ccccc1` gave SENP8 block-1 -5.0, SENP1 inh -1.3, SENP7 inh 1.2, SENP6 block 6.7 and SENP8 block-2 -62.5.
Screening Cn1c(=O)oc2cc(S(=O)(=O)Nc3cccc4c3CCCC4)ccc21 returned SENP8 block-1 -5.9, SENP1 inh 32.6*, SENP7 inh -0.4, SENP6 block -4.8, SENP8 block-2 17.4, SENP1 inh conf 12.9 and SENP1 kinetic 16.6.
`Cc1cccc(NC(=O)C2C3C=CC(O3)C2C(=O)O)c1C` (centres undefined) gave SENP8 block-1 6.4, SENP1 inh 0.7, SENP7 inh 4.5, SENP6 block 6.6 and SENP8 block-2 -44.8.
CCOC(=O)[C@]12CCC=C1N(CCC1=CCCCC1)C(=O)[C@H](CC(=O)NCCCN1CCCC1=O)C2 was read as SENP1 inh 1.7 and SENP8 block-2 23.4.
COc1ccc(N(C(=O)c2snc(C(N)=O)c2N)C(CC(C)C)C(=O)NCC2CCCO2)cc1 (centres undefined) was read as SENP8 block-1 4.1, SENP1 inh -3.7, SENP7 inh 6.4, SENP6 block -4.5 and SENP8 block-2 -164.7.
Screening O=C(N/N=C/c1cccc([N+](=O)[O-])c1)c1nc2ccccc2c(=O)[nH]1 returned SENP8 block-1 7.4, SENP1 inh 0.1, SENP7 inh 5.2, SENP6 block -3.7 and SENP8 block-2 16.2.
